Experimental data taken from ChEMBL document CHEMBL4346746, “Inhibition of 3-phosphoglycerate dehydrogenase (PHGDH) by indole amides abrogates de novo serine synthesis in cancer cells” (Bioorg Med Chem Lett, 2019).
The source made the active and inactive calls. No cut-off for these calls is given here.

Assays:
[1] = target: T1, D-3-phosphoglycerate dehydrogenase (Homo sapiens, UniProt O43175); assay: Inhibition of PHGDH (unknown origin)
T1 sequence (O43175 whole entry): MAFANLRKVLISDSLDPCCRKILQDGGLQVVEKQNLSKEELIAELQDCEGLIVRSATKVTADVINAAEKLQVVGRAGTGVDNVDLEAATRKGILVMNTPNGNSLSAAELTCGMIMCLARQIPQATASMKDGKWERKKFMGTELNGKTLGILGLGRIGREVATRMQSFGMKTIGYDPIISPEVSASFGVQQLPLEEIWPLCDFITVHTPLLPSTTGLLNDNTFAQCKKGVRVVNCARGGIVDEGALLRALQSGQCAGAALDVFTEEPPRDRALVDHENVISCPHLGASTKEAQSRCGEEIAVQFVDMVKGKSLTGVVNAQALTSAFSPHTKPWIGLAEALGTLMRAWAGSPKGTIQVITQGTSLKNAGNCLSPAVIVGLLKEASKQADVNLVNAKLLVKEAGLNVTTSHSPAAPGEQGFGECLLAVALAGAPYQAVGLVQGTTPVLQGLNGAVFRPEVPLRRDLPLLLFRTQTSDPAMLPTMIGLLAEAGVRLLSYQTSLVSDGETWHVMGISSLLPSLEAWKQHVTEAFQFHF

[2] = target: T1, D-3-phosphoglycerate dehydrogenase; assay: Inhibition of PHGDH (unknown origin) using 140 nM of PHGDH and 3-PG as substrate incubated for 20 mins in presence of NAD+, PSAT1, PSPH by diaphorase and resazurin dye based fluorescence assay
[3] = Efflux ratio of apparent permeability across basolateral to apical over apical to basolateral side in MDCK cells overexpressing MDR1; type: ADME, cell-based, Canis lupus familiaris; conditions: dog
[4] = Lipophilicity, log D of the compound at pH 7.4 by HPLC analysis; type: physicochemical; conditions: buffer
[5] = Apparent permeability across apical to basolateral side in MDCK cells overexpressing MDR1; type: ADME, cell-based, Canis lupus familiaris; conditions: dog
[6] = target: T2, D-3-phosphoglycerate dehydrogenase (Homo sapiens) (UniProt O43175); assay: Inhibition of PHGDH-mediated serine synthesis in human Carney cells in serine free medium at 1 uM preincubated for 1 hr followed by 13C6 labelled glucose addition and measured after 2 hrs by LC/MS analysis based 13C6-Glucose tracing assay relative control; type: cell-based
T2 sequence (whole entry): T1 sequence (O43175 whole entry)
Outline: (§1)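 Carney cells were pretreated with inhibitor for 1 h in the presence of 12C3-serine, then washed. They were labelled with 13C6-glucose medium for 2 h with inhibitor still present. 13C incorporation into serine was read by LC-MS; 3-PG and pyruvate labelling were also monitored.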

[7] = Effect on pyruvate level in human Carney cells in serine free medium assessed as 13C-labeling of pyruvate at 0.1 to 10 uM preincubated for 1 hr followed by 13C6 labelled glucose addition and measured after 2 hrs by LC/MS analysis; type: ADME, cell-based
Outline: (§2)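 Carney cells were pretreated with inhibitor for 1 h in the presence of 12C3-serine, then washed. They were labeled with 13C6-glucose medium for 2 h with inhibitor still present. Label incorporation into 3-PG and pyruvate was measured by LC-MS, alongside serine labeling as the pathway read-out.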

Homo sapiens = species: Homo sapiens; assay: Antiproliferative activity against human Carney cells in serine free medium at 2 uM with media and test compound change for every 2 days and measured every 6 hrs by automated microscopic method; type: functional, cell-based
[8] = target: T2, D-3-phosphoglycerate dehydrogenase (Homo sapiens); assay: Inhibition of PHGDH-mediated serine synthesis in human Carney cells in serine free medium at uM preincubated for 1 hr followed by 13C6 labelled glucose addition and measured after 2 hrs by LC/MS analysis based 13C6-Glucose tracing assay relative control; type: cell-based; conditions: concentration not given here; outline: as §1
[9] = Effect on 3-PG level in human Carney cells in serine free medium assessed as 13C-labeling of 3-PG at 0.1 to 10 uM preincubated for 1 hr followed by 13C6 labelled glucose addition and measured after 2 hrs by LC/MS analysis; type: ADME, cell-based; outline: as §2
[10] = target: L-lactate dehydrogenase A chain (Homo sapiens, UniProt P00338); assay: Inhibition of recombinant human LDHA expressed in Escherichia coli using lactate as substrate incubated for 30 mins followed by substrate addition
[11] = Effect on 3-PG level in human Carney cells in serine free medium assessed as 13C-labeling of 3-PG at 1 to 40 uM preincubated for 1 hr followed by 13C6 labelled glucose addition and measured after 2 hrs by LC/MS analysis; type: ADME, cell-based; outline: as §2
[12] = target: T2, D-3-phosphoglycerate dehydrogenase (Homo sapiens); assay: Inhibition of PHGDH-mediated serine synthesis in human Carney cells in serine free medium up to 40 uM preincubated for 1 hr followed by 13C6 labelled glucose addition and measured after 2 hrs by LC/MS analysis based 13C6-Glucose tracing assay; type: cell-based; outline: as §1
[13] = target: T2, D-3-phosphoglycerate dehydrogenase (Homo sapiens); assay: Mixed type inhibition of PHGDH (unknown origin) assessed as rightward shift in substrate Km using 3-PG as substrate incubated for 20 mins in presence of , PSAT1, PSPH and varying NAD+ by diaphorase and resazurin dye based fluorescence assay
[14] = target: Isocitrate dehydrogenase [NADP] cytoplasmic (Homo sapiens, UniProt O75874); assay: Inhibition of recombinant human IDH1 expressed in Escherichia coli using isocitrate as substrate incubated for 30 mins followed by substrate addition
[15] = target: T3, Malate dehydrogenase, cytoplasmic (Homo sapiens, UniProt P40925); assay: Inhibition of recombinant human MDH1 expressed in Escherichia coli using malate as substrate incubated for 30 mins followed by substrate addition
T3 sequence (P40925 whole entry): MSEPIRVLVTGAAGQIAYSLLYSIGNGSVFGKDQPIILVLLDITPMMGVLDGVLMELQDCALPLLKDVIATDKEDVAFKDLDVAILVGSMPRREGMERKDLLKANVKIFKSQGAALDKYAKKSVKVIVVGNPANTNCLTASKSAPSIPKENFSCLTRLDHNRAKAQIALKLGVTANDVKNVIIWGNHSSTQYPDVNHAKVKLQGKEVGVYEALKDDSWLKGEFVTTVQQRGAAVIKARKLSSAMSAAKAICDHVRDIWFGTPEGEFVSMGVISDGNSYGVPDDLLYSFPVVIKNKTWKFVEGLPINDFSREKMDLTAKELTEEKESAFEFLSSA

[16] = target: T2, D-3-phosphoglycerate dehydrogenase (Homo sapiens); assay: Mixed type inhibition of PHGDH (unknown origin) assessed as decrease in substrate Vmax 3-PG as substrate incubated for 20 mins in presence of , PSAT1, PSPH and varying NAD+ by diaphorase and resazurin dye based fluorescence assay
[17] = Effect on pyruvate level in human Carney cells in serine free medium assessed as 13C-labeling of pyruvate at 0.1 to 20 uM preincubated for 1 hr followed by 13C6 labelled glucose addition and measured after 2 hrs by LC/MS analysis; type: ADME, cell-based; outline: as §2
[18] = Effect on 3-PG level in human Carney cells in serine free medium assessed as 13C-labeling of 3-PG at 0.1 to 20 uM preincubated for 1 hr followed by 13C6 labelled glucose addition and measured after 2 hrs by LC/MS analysis; type: ADME, cell-based; outline: as §2
[19] = target: T2, D-3-phosphoglycerate dehydrogenase (Homo sapiens); assay: Inhibition of PHGDH-mediated serine synthesis in human Carney cells in serine free medium at 10 uM preincubated for 1 hr followed by 13C6 labelled glucose addition and measured after 2 hrs by LC/MS analysis based 13C6-Glucose tracing assay relative control; type: cell-based; outline: as §1
[20] = target: T1, D-3-phosphoglycerate dehydrogenase; assay: Inhibition of PHGDH (unknown origin) using 11 nM of PHGDH and 3-PG as substrate incubated for 20 mins in presence of NAD+, PSAT1, PSPH by diaphorase and resazurin dye based fluorescence assay
in vitro = conditions: PAMPA, pH 5
[21] = Effect on pyruvate level in human Carney cells in serine free medium assessed as 13C-labeling of pyruvate at 1 to 40 uM preincubated for 1 hr followed by 13C6 labelled glucose addition and measured after 2 hrs by LC/MS analysis; type: ADME, cell-based; outline: as §2
[22] = target: T2, D-3-phosphoglycerate dehydrogenase (Homo sapiens); assay: Inhibition of PHGDH-mediated serine synthesis in human Carney cells in serine free medium preincubated for 1 hr followed by 13C6 labelled glucose addition and measured after 2 hrs by LC/MS analysis based 13C6-Glucose tracing assay relative control; type: cell-based; outline: as §1
[23] = target: T2, D-3-phosphoglycerate dehydrogenase (Homo sapiens); assay: Inhibition of PHGDH-mediated serine synthesis in human Carney cells in serine free medium at 40 uM preincubated for 1 hr followed by 13C6 labelled glucose addition and measured after 2 hrs by LC/MS analysis based 13C6-Glucose tracing assay relative control; type: cell-based; outline: as §1
[24] = target: T2, D-3-phosphoglycerate dehydrogenase (Homo sapiens); assay: Inhibition of PHGDH-mediated serine synthesis in human Carney cells in serine free medium at 1 to 40 uM preincubated for […] followed by 13C6 labelled glucose addition and measured after 2 hrs by LC/MS analysis based 13C6-Glucose tracing assay relative control; type: cell-based

Chain of Isocitrate dehydrogenase [NADP] cytoplasmic (O75874 whole entry): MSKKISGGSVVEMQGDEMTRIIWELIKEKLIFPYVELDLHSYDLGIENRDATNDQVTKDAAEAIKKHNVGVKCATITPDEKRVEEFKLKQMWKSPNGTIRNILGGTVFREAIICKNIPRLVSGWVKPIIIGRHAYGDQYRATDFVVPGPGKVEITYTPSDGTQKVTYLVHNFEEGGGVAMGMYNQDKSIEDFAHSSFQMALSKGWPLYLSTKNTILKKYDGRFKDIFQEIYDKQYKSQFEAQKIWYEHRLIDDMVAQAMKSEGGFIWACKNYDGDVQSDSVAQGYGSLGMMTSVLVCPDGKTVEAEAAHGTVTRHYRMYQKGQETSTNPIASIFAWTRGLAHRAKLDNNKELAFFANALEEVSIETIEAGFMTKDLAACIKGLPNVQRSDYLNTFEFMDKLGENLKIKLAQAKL

C#CSc1c(NC(=O)c2ccco2)sc(C(=O)OCC)c1C
IC50 [1]: 33 µM

COc1cc2c(cc1Cl)cc(C(=O)N[C@H](C)c1ccc(C(=O)O)cc1)n2C
IC50 [2]: 0.235 µM | Ratio [3]: 1.3 | logD [4]: 1.67 | Papp [5]: 1.4 ×10⁻⁶ cm/s

CC(=O)OC(C)OC(=O)C(c1ccc(C2(NC(=O)c3cc4c(Cl)c(Cl)ccc4n3C)COC2)cc1)c1cccnc1 (stereo not given)
inhibition [6]: < 100% | IC50 [2]: 1.46 µM | Activity [7]: Non-Toxic | Activity (Homo sapiens): Active | inhibition [8]: 40% | Activity [9]: Non-Toxic

O=C1NC[C@@H](COc2cc3[nH]c(C(=O)N[C@H](CO)c4ccc(C(=O)O)cc4)cc3cc2Cl)O1
IC50 [10]: > 10 µM | Activity [11]: Non-Toxic | inhibition [12]: inactive | inhibition [13]: Active | IC50 [14]: > 10 µM | IC50 [15]: > 10 µM | inhibition [16]: Active

Cn1c(C(=O)NC2(c3ccc(C(C(=O)O)c4cccnc4)cc3)COC2)cc2c(Cl)c(Cl)ccc21 (racemic)
Activity [17]: Non-Toxic | Activity [18]: Non-Toxic | Activity (Homo sapiens): Active | inhibition [19]: 90% | IC50 [14]: > 10 µM | IC50 [15]: > 10 µM

COc1cc2c(cc1Cl)cc(C(=O)NC(CN)c1ccc(C(=O)O)cc1)n2C (stereo not given)
IC50 [2]: 23.4 µM

Cn1c(C(=O)NC2(c3ccc(C(=O)O)nc3)COC2)cc2c(Cl)c(Cl)ccc21
IC50 [2]: 22 µM

Cn1c(C(=O)NC2(c3ccc(C(CC(=O)O)c4cccnc4)cc3)COC2)cc2c(Cl)c(Cl)ccc21 (stereo not given)
IC50 [20]: 0.025 µM

COc1cc2c(cc1Cl)cc(C(=O)NC(CO)c1ccc(C(=O)O)cc1)n2C (stereo not given)
IC50 [2]: 0.235 µM

Cn1c(CNC2(c3ccc(C(=O)O)cc3)COC2)cc2c(Cl)c(Cl)ccc21
IC50 [2]: 209 µM

Cn1c(C(=O)NC2(c3ccc(CC(=O)NS(C)(=O)=O)cc3)COC2)cc2c(Cl)c(Cl)ccc21
IC50 [20]: 0.439 µM

Cn1c(C(=O)NC2(c3ccc([C@@H](O)c4cccnc4)cc3)COC2)cc2c(Cl)c(Cl)ccc21
IC50 [10]: > 10 µM | IC50 [2]: 0.37 µM | IC50 [14]: > 10 µM | IC50 [15]: > 10 µM

Cn1c(C(=O)NC2(c3ccc(CO)cc3)COC2)cc2c(Cl)c(Cl)ccc21
IC50 [2]: 1.58 µM

CCOC(=O)C(c1ccc(C2(NC(=O)c3cc4c(Cl)c(Cl)ccc4n3C)COC2)cc1)c1cccnc1 (stereo not given)
IC50 [2]: 1.33 µM | Activity [7]: Non-Toxic | inhibition [19]: 70% | Activity [9]: Non-Toxic

Cn1c(C(=O)NC2(c3ccc(C(=O)O)c(F)c3)COC2)cc2c(Cl)c(Cl)ccc21
Papp at 10 µM (in vitro): 15.2 ×10⁻⁶ cm/s | IC50 [20]: 0.037 µM

CONC(=O)Cc1ccc(C2(NC(=O)c3cc4c(Cl)c(Cl)ccc4n3C)COC2)cc1
IC50 [2]: 0.287 µM

Cn1c(C(=O)NC2(c3ccc(C(=O)O)cc3)COC2)cc2c(Cl)c(Cl)ccc21
Activity [11]: Non-Toxic | Activity [21]: Non-Toxic | inhibition [22]: Dose-dependent effect | inhibition [23]: 100% | inhibition [24]: Active | inhibition [19]: 40%

Cn1c(C(=O)NC2(c3ccc(CC(=O)O)c(F)c3)COC2)cc2c(Cl)c(Cl)ccc21
IC50 [20]: 0.034 µM

Cn1c(C(=O)NC2(c3ccc([C@H](O)c4cccnc4)cc3)COC2)cc2c(Cl)c(Cl)ccc21
IC50 [2]: 0.99 µM
